20 molecules from PubChem BioAssay AID1325 (NMMLSC, 2008) can be followed below.

Broadly, the inhibition is the change of the read-out against control, counted positive when it falls.

Molecules are shown by their SMILES. The whole screen tested about 190,000 compounds, of which about 200 (0.11%) were called active.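 Rule for the calls: active = inhibition above 80%; inactive = the rest.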 The list comes from a sample in which actives are over-represented; it also holds similar structures and randomly drawn compounds.

Chain of Broad substrate specificity ATP-binding cassette transporter ABCG2 (Homo sapiens) (Q9UNQ0 whole entry, looked up): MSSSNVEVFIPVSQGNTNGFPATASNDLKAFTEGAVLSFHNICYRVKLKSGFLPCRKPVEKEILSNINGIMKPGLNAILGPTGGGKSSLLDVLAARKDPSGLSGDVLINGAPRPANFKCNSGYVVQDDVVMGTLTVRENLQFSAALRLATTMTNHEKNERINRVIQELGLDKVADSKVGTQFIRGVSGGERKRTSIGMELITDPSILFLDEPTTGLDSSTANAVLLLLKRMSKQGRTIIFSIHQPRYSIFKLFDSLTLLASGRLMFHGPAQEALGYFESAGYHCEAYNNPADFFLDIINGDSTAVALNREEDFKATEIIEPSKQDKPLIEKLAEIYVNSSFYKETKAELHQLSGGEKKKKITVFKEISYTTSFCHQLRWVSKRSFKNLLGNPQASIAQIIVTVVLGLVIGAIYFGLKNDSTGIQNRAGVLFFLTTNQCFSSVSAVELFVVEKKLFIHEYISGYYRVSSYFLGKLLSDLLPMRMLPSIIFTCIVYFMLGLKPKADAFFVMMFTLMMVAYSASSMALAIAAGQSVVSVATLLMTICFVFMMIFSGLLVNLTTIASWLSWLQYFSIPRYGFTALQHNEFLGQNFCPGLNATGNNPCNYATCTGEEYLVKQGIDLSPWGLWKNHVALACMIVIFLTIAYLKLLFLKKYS

For the test, the target named is Broad substrate specificity ATP-binding cassette transporter ABCG2 (Homo sapiens) (UniProt Q9UNQ0). In words: blockers of JC-1 export by ABCG2 – multiplex with ABCB1, IgMXP3 cells, flow cytometry, primary screen (AID 1325).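 Note: 0% = DMSO and 100% = nicardipine control wells.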 The conditions noted are these: JC-1 efflux, at 6.6 µM, stronger effect = higher value. In outline:
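Test system: ABCG2 IgMXP3 and barcoded ABCB1 CCRF-Adr cell mix; Schedule: cells with compound and JC-1, 10 min at 25 °C, rotating, no wash; Technique: flow cytometry of retained JC-1 fluorescence; Measure: % inhibition of efflux relative to nicardipine and DMSO; Controls: nicardipine high and DMSO low controls.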
With `Cc1nn(CC(=O)Nc2ccc3c(c2)OCO3)c(C)c1[N+](=O)[O-]`, the inhibition was 11.5% (inactive).

As to `CCCC(=O)NC(=S)Nc1ccc(CN2CCOCC2)cc1`, the inhibition was 1.31% (inactive).

As to `COc1cc(N2C(=O)c3ccccc3C2=O)c(Cl)cc1C(=O)OCC(=O)N1CCOCC1`, the inhibition was 2.21% (inactive).

As for `O=C(c1ccc(-c2ccccc2)cc1)C1CCCN(C(=O)c2cncs2)C1` (stereo not given), the inhibition was 3.81% (inactive).

Consider `CN(C)c1ccc2c(=O)[nH][nH]c(=O)c2c1`, for which the inhibition was 2.2% (inactive).

Consider `Cn1c(=O)c2c(nc(N/N=C/c3cccs3)n2Cc2ccc(Br)cc2)n(C)c1=O`, for which the inhibition was 8.74% (inactive).

Take `C=CCn1c(-c2sc(-c3ccccc3)nc2C)n[nH]c1=S`: the inhibition is 1.76% (inactive).

For `CC(=O)Nc1sc2c(c1C(c1cccc(F)c1)N1CCN(CCO)CC1)CCCC2` (stereo not given), the inhibition is -0.02% (inactive).

For the molecule `O=C(Cc1c[nH]c2ccccc12)N/N=C/c1cccc(F)c1`, the inhibition was 88.7% (active).

Take `CCC1=NN(C(=O)Cc2ccc([N+](=O)[O-])cc2)C(O)(c2ccc(Br)cc2)C1` (stereo not given): the inhibition is 5.42% (inactive).

Take `Cc1cccc(N2C(=O)SC(SC(=Nc3ccccc3)Nc3ccccc3)C2=O)c1` (stereo not given): the inhibition was 0.89% (inactive).

On to `Cc1ccc(NC(=S)N(CCN(C)C)Cc2cccs2)cc1C`, for which the inhibition is -0.22% (inactive).

`CCOc1ccc(-n2cnnn2)cc1S(=O)(=O)N1CCC(C)CC1C` (stereo not given): the inhibition was 0.53% (inactive).

With `O=C(CC(=O)N/N=C\c1ccc(F)cc1)NCCc1ccccc1`, the inhibition is 1.18% (inactive).

For the molecule `COc1ccc(Cl)cc1N(CC(=O)N/N=C/c1ccc(OCC(N)=O)cc1)S(C)(=O)=O`, the inhibition is 8.83% (inactive).

Turning to `Cc1ccc2sc(NNC(=O)c3ccc4c(c3)OCCO4)nc2c1C`, the inhibition was 0% (inactive).

`O=C(Nc1ccccc1C(=O)O)c1cc(S(=O)(=O)N2CCCCC2)cs1`: the inhibition is -0.42% (inactive).

For the molecule `O=C(/C=C/c1cccc([N+](=O)[O-])c1)NCCSCc1ccco1`, the inhibition is 51.1% (inactive).

For the molecule `Cc1cc(C)n(CC(O)CN(c2ccccc2)S(=O)(=O)c2ccc3ccccc3c2)n1` (stereo not given), the inhibition was 16.1% (inactive).

Regarding `O=C(Cn1cc(C(F)(F)F)ccc1=O)N/N=C/c1ccc(Cl)cc1Cl`, the inhibition was -1.56% (inactive).
